# How the values were obtained:
# [1] = target: T1, Enoyl-[acyl-carrier-protein] reductase [NADH] FabI (Escherichia coli K-12, UniProt P0AEK4); assay: Evaluated for inhibition of enoyl acyl carrier protein reductase (FabI) in Escherichia coli.
# T1 sequence (P0AEK4 whole entry): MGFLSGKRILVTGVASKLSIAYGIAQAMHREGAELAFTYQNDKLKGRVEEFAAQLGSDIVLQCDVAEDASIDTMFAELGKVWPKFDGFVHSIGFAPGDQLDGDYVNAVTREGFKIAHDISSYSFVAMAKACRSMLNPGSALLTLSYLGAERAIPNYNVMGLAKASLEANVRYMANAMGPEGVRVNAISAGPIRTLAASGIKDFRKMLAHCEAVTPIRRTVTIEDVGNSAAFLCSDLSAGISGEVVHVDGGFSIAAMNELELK
# Staphylococcus aureus = assay: Antibacterial activity against Staphylococcus aureus Oxford.; assay type: functional
# Moraxella catarrhalis = assay: Antibacterial activity against Moraxella catarrhalis 1502; assay type: functional
# [2] = target: T2, Enoyl-[acyl-carrier-protein] reductase [NADPH] FabI (Staphylococcus aureus, UniProt Q6GI75); assay: Evaluated for inhibition of enoyl acyl carrier protein reductase (FabI) in Staphylococcus aureus.
# T2 sequence (Q6GI75 whole entry): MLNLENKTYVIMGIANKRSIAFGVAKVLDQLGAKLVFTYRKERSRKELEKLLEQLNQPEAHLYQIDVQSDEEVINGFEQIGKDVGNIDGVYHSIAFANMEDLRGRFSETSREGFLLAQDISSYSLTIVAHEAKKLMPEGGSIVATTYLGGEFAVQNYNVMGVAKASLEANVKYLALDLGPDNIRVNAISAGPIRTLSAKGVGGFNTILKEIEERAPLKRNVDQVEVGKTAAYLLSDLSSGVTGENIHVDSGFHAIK
# [3] = target: T2, Enoyl-[acyl-carrier-protein] reductase [NADPH] FabI; assay: Evaluated for inhibition of enoyl acyl carrier protein reductase (FabI) of Staphylococcus aureus in the presence of NADH using crotonoyl CoA as substrate
# [4] = target: T1, Enoyl-[acyl-carrier-protein] reductase [NADH] FabI; assay: Evaluated for inhibition of enoyl acyl carrier protein reductase (FabI) of Escherichia coli in the presence of NADH using crotonoyl CoA as substrate
# How it was run: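 Cloned, overexpressed, purified E. coli FabI (usually 60 nM) in 100 mM NaADA pH 6.5, 4% glycerol, 0.25 mM crotonoyl CoA, 50 µM NADH; inhibitor typically 0.01-10 µM. NADH consumption followed at 340 nm, 20 min, 30 °C; initial velocities from tangent at t = 0 of exponential fit; IC50 from 4-parameter fit, mean ± SD of duplicates.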
SMILES,IC50 [1],MIC (Staphylococcus aureus),MIC (Moraxella catarrhalis),IC50 [2],IC50 [3],IC50 [4]
Cc1ccc(Cc2noc(-c3ccsc3)n2)cc1,> 100 µM,,,51 µM,,
Cc1ccc(Cn2cnc(-c3ccsc3)c2)cc1,6.44 µM,8 µg/mL,32 µg/mL,0.25 µM,,
FC(F)(F)c1ccc(-c2cn(Cc3ccccc3)cn2)cc1,,,,> 100 µM,,
O=C(O)c1cccc(Cn2cnc(-c3ccsc3)c2)c1,> 100 µM,,,> 100 µM,,
Cc1ccc(Cn2cnc(-c3cccc(Cl)c3Cl)c2)cc1,,,,> 10 µM,,
c1ccc(C[C@@H]2COC(c3ccsc3)=N2)cc1,> 100 µM,,,> 100 µM,,
Cc1cccc(Cn2cnc(-c3ccsc3)c2)c1,12.2 µM,> 64 µg/mL,32 µg/mL,4.24 µM,,
Cc1ccc(Cc2coc(-c3ccsc3)n2)cc1,> 100 µM,,,> 100 µM,,
c1ccc(C[C@H]2COC(c3ccsc3)=N2)cc1,> 100 µM,,,> 100 µM,,
c1ccc(-c2ccc(Cn3cnc(-c4ccsc4)c3)cc2)cc1,1.18 µM,,,7.66 µM,,
Oc1cc(Cl)ccc1Oc1ccc(Cl)cc1Cl [TRICLOSAN],,0.03 µg/mL,0.06 µg/mL,,,
Cc1ccccc1Cn1cnc(-c2ccsc2)c1,65.4 µM,,,36.5 µM,,
Cc1ccc(Cn2cnc(-c3cccs3)c2)cc1,,128 µg/mL,,,1.24 µM,13.7 µM
Cn1cnc(-c2ccsc2)c1,,,,> 100 µM,,
COc1ccc(Cn2cnc(-c3ccsc3)c2)cc1,9.4 µM,16 µg/mL,64 µg/mL,1.9 µM,,

# The remaining molecules from weak to strong by IC50 [2], led by results:
IC50 [1],MIC (Staphylococcus aureus),MIC (Moraxella catarrhalis),IC50 [2],IC50 [3],IC50 [4],SMILES
> 100 µM,,,66.2 µM,,,COc1ccc(-c2c[nH]c(Cc3ccc(C)cc3)n2)cc1
> 100 µM,,,50.7 µM,,,Cc1ccc(Cc2nc(-c3ccsc3)no2)cc1
26.9 µM,,,14.7 µM,,,O=[N+]([O-])c1cccc(Cn2cnc(-c3ccsc3)c2)c1
28.3 µM,,,4.07 µM,,,COc1ccc(-c2cn(Cc3ccc(C(F)(F)F)cc3)cn2)cc1
5.14 µM,> 64 µg/mL,> 64 µg/mL,2.03 µM,,,Nc1ccc(Cn2cnc(-c3ccsc3)c2)cc1
5.28 µM,64 µg/mL,64 µg/mL,1.13 µM,,,COc1ccc(-c2cn(Cc3ccccc3)cn2)cc1
3.92 µM,8 µg/mL,32 µg/mL,0.36 µM,,,COc1ccc(-c2cn(Cc3ccc(C)cc3)cn2)cc1
